Laboratory results taken from ChEMBL document CHEMBL1134569, “Synthesis and in vitro and in vivo antimalarial activity of new 4-anilinoquinolines” (J Med Chem, 2001).

What was measured:
[1] = Cytotoxicity upon MRC-5 cells (diploid embryonic lung cell line) at 12.5 uM concentration; assay type: cell-based, MRC5; conditions: human
Procedure, shortened: (§1)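 MRC-5 human diploid embryonic lung cells seeded at 5000/well, washed after 24 h, then given 2-fold drug dilutions in RPMI + 5% FCS (final DMSO below 0.5%). Incubated at 37 °C, 5% CO₂, for 7 days. MTT read-out at 540 nm, scored as percent absorbance reduction versus untreated controls.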

[2] = Cytotoxicity upon MRC-5 cells (diploid embryonic lung cell line) at 6.3 uM concentration; assay type: cell-based, MRC5; conditions: human; procedure, shortened: as §1
[3] = Cytotoxicity upon MPMs (mouse peritoneal macrophages) at 32 uM concentration; Toxic Compound.
Procedure, shortened: (§2)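 Mouse peritoneal macrophages harvested 48 h after potato-starch stimulation and seeded at 30000 cells/well. After 24 h, washed and exposed to 2-fold drug dilutions in RPMI + 5% FCS (final DMSO below 0.5%) at 37 °C, 5% CO₂, for 7 days. Toxicity scored microscopically as toxic or not versus untreated controls.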

[4] = Cytotoxicity upon MPMs (mouse peritoneal macrophages) at 3.1 uM concentration; NT= No toxicity.; procedure, shortened: as §2
[5] = Cytotoxicity upon MRC-5 cells (diploid embryonic lung cell line) at 8 uM concentration; assay type: cell-based, MRC5; conditions: human; procedure, shortened: as §1
[6] = Cytotoxicity upon MPMs (mouse peritoneal macrophages) at 12.5 uM concentration; Toxic Compound; procedure, shortened: as §2
[7] = Cytotoxicity upon MRC-5 cells (diploid embryonic lung cell line) at 1 uM concentration; assay type: cell-based, MRC5; conditions: human; procedure, shortened: as §1
[8] = Cytotoxicity upon MPMs (mouse peritoneal macrophages) at 6.3 uM concentration; Toxic Compound; procedure, shortened: as §2
[9] = Cytotoxicity upon MRC-5 cells (diploid embryonic lung cell line) at 25 uM concentration; assay type: cell-based, MRC5; conditions: human; procedure, shortened: as §1
[10] = Cytotoxicity upon MRC-5 cells (diploid embryonic lung cell line) at 3.1 uM concentration; assay type: cell-based, MRC5; conditions: human; procedure, shortened: as §1
[11] = tested on: Plasmodium falciparum; assay: Inhibitory activity against chloroquine-resistant Plasmodium falciparum K1; assay type: functional, organism-based
[12] = tested on: Plasmodium falciparum; assay: Inhibitory activity against chloroquine-resistant Plasmodium falciparum FcB1R; assay type: functional, organism-based; conditions: Plasmodium falciparum
[13] = Cytotoxicity upon MPMs (mouse peritoneal macrophages) at 2 uM concentration; NT=No toxicity; procedure, shortened: as §2
[14] = Cytotoxicity upon MRC-5 cells (diploid embryonic lung cell line) at 32 uM concentration; assay type: cell-based, MRC5; conditions: human; procedure, shortened: as §1
[15] = tested on: Plasmodium falciparum; assay: Inhibitory activity against chloroquine-sensitive Plasmodium falciparum THAI
[16] = Cytotoxicity upon MRC-5 cells (diploid embryonic lung cell line) at 1.6 uM concentration; assay type: cell-based, MRC5; conditions: human; procedure, shortened: as §1
[17] = Cytotoxicity upon MPMs (mouse peritoneal macrophages) at 3.1 uM concentration; No toxicity; procedure, shortened: as §2
[18] = Cytotoxicity upon MPMs (mouse peritoneal macrophages) at 12.5 uM concentration; No toxicity; procedure, shortened: as §2
[19] = Cytotoxicity upon MPMs (mouse peritoneal macrophages) at 2 uM concentration; No toxicity; procedure, shortened: as §2
[20] = Cytotoxicity upon MPMs (mouse peritoneal macrophages) at 32 uM concentration; No toxicity; procedure, shortened: as §2
[21] = Cytotoxicity upon MPMs (mouse peritoneal macrophages) at 6.3 uM concentration; No toxicity; procedure, shortened: as §2
[22] = Cytotoxicity upon MPMs (mouse peritoneal macrophages) at 8 uM concentration; No toxicity; procedure, shortened: as §2
[23] = Cytotoxicity upon MRC-5 cells (diploid embryonic lung cell line) at 32 uM; assay type: cell-based, MRC5; conditions: human; procedure, shortened: as §1
[24] = tested on: Mus musculus; assay: Antimalarial activity on Plasmodium berghei in mice (Mus musculus) dosed at 40 mg/kg at day 7; assay type: functional
Procedure, shortened: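 Female Swiss CD-1 mice (4 weeks, 20-25 g), three per group, infected ip with about 10⁷ P. berghei ANKA 65 parasitized erythrocytes from an infected donor. Dosed orally at 40 mg/kg in 100% DMSO at infection, then ip for the following 4 days. Parasitaemia reduction and mean survival time compared with three DMSO-dosed infected controls.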

[25] = Cytotoxicity upon MRC-5 cells (diploid embryonic lung cell line) at 6.3 uM; assay type: cell-based, MRC5; conditions: human; procedure, shortened: as §1
[26] = Cytotoxicity upon MRC-5 cells (diploid embryonic lung cell line) at 8 uM; assay type: cell-based, MRC5; conditions: human; procedure, shortened: as §1
[27] = Cytotoxicity upon MRC-5 cells (diploid embryonic lung cell line) at 12.5 uM; assay type: cell-based, MRC5; conditions: human; procedure, shortened: as §1
[28] = Cytotoxicity upon MRC-5 cells (diploid embryonic lung cell line) at 25 uM conc.; assay type: cell-based, MRC5; conditions: human; procedure, shortened: as §1
[29] = tested on: Mus musculus; assay: Change in the mean survival time of the treated mice infected with Plasmodium berghei, dosed at 40 mg/kg; assay type: functional
Procedure, shortened: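 P. berghei ANKA 65 in 4-week-old female Swiss CD-1 mice (20-25 g), infected ip with about 10⁷ parasitized erythrocytes; 40 mg/kg given orally at infection (formulated in 100% DMSO), then ip over the following 4 days; three mice per group; mean survival time of treated mice compared with three infected DMSO-dosed controls.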

[30] = Cytotoxicity upon MRC-5 cells (diploid embryonic lung cell line) at 3.1 uM; assay type: cell-based, MRC5; conditions: human; procedure, shortened: as §1
[31] = Cytotoxicity upon MPMs (mouse peritoneal macrophages) at 12.5 uM conc.; Toxic; procedure, shortened: as §2
[32] = Cytotoxicity upon MPMs (mouse peritoneal macrophages) at 6.3 uM; procedure, shortened: as §2
[33] = Cytotoxicity upon MPMs (mouse peritoneal macrophages) at 3.1 uM conc.;NT=No Toxicity; procedure, shortened: as §2
[34] = Cytotoxicity upon MRC-5 cells (diploid embryonic lung cell line) at 1 uM; assay type: cell-based, MRC5; conditions: human; procedure, shortened: as §1
[35] = Cytotoxicity upon MRC-5 cells (diploid embryonic lung cell line) at 1.6 uM conc.; assay type: cell-based, MRC5; conditions: human; procedure, shortened: as §1

## CCN(CC)Cc1cc(Nc2ccnc3cc(Cl)ccc23)ccc1O.Cl
[1]
  cytotoxicity at 12.5 µM: 0%
[2]
  cytotoxicity at 6.3 µM: 0%
[3]
  Cytotoxicity: Toxic
[4]
  NT: No toxicity
[5]
  cytotoxicity at 8 µM: 0%
[6]
  Cytotoxicity: Toxic
[7]
  cytotoxicity at 1 µM: 0%
[8]
  Cytotoxicity: Toxic
[9]
  cytotoxicity at 25 µM: 91%
[10]
  cytotoxicity at 3.1 µM: 0%
[11]
  IC50: 14.5 nM
[12]
  IC50: 7.4 nM
[13]
  NT: No toxicity
[14]
  cytotoxicity at 32 µM: 91%
[15]
  IC50: 7.3 nM

## CCN(CC)CCCC(C)Nc1ccnc2cc(Cl)ccc12 (stereo not given) [CHLOROQUINE]
[1]
  cytotoxicity at 12.5 µM: 0%
[2]
  cytotoxicity at 6.3 µM: 0%
[16]
  cytotoxicity at 1.6 µM: 0%
[17]
  NA: Not Active
[5]
  cytotoxicity at 8 µM: 0%
[18]
  NA: Not Active
[19]
  NA: Not Active
[7]
  cytotoxicity at 1 µM: 0%
[9]
  cytotoxicity at 25 µM: 0%
[20]
  NA: Not Active
[10]
  cytotoxicity at 3.1 µM: 0%
[21]
  NA: Not Active
[22]
  NA: Not Active
[14]
  cytotoxicity at 32 µM: 0%

## O=C(CN1CCCCC1)Nc1cc(CO)cc(Nc2ccnc3cc(Cl)ccc23)c1
[23]
  cytotoxicity at 32 µM: 99%
[24]
  Reduction in parasitemia: 60%
[25]
  cytotoxicity at 6.3 µM: 0%
[26]
  cytotoxicity at 8 µM: 0%
[27]
  cytotoxicity at 12.5 µM: 0%
[28]
  cytotoxicity at 25 µM: 98%
[29]
  Excess MST: 110%
[30]
  cytotoxicity at 3.1 µM: 0%
[31]
  Cytotoxicity: Toxic
[32]
  NT: Cytotoxicity upon MPMs at 6.3 uM
[33]
  NT: Cytotoxicity upon MPMs at 6.3 uM
[34]
  cytotoxicity at 1 µM: 0%
[35]
  cytotoxicity at 1.6 µM: 0%
[11]
  IC50: 152 nM
[12]
  IC50: 44.5 nM
[15]
  IC50: 89.6 nM
